Data from article PMC11344153 (Scientific Reports, 2024).

Experiments:
[1] = tested on: N-terminal peptide of GPIHBP1; assay: SPR binding to immobilized N-terminal peptide of GPIHBP1; parameters: species or system human; settings: even at concentrations of 1 μM, 25 °C, 20 mM HEPES pH 7.4, 0.15 M NaCl
Method in brief: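 Biacore SPR with 578 RU of biotinylated N-terminal GPIHBP1 peptide captured on the sensor (148.5 fmol/mm2). Analytes were tenfold-diluted pooled nonfasting human plasma, tenfold-diluted lipoprotein-deficient plasma (± 20, 40 or 80 nM purified bovine LPL) or isolated heparin-binding proteins (antithrombin III, protamine, FGF-2). Flow was 20 µl/min at 25 °C in 20 mM HEPES pH 7.4, 0.15 M NaCl.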

LPL = target: T1, LPL (Bos taurus, UniProt P11151); format: binding, bovine; settings: fluorescence anisotropy, 10 IU/ml heparin in phosphate buffer
T1 sequence (P11151 29-478): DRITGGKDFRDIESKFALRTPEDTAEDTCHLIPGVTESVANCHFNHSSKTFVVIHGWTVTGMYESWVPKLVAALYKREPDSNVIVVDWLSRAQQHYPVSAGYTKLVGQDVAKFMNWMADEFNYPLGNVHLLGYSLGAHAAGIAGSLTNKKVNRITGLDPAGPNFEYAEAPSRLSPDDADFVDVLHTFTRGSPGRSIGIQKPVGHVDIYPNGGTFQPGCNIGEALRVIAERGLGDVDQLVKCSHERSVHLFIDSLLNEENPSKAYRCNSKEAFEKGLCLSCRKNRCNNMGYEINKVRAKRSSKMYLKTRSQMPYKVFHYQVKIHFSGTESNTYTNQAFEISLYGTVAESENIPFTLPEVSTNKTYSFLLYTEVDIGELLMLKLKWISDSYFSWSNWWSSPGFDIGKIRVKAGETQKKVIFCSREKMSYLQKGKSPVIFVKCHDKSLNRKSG
Method in brief: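 N-terminal GPIHBP1 peptide labeled at cysteine with DyLight 488 maleimide, 100 nM, mixed with increasing LPL concentrations in 20 mM phosphate, pH 7.4, 0.15 M NaCl plus 10 IU/ml heparin. Excitation 493 nm, emission 518 nm, with emission polarizer parallel and perpendicular to vertical excitation. Anisotropy change versus LPL concentration fitted to a 1:1 binding model for KD.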

Substance	binding to the immobilized N-terminal domain of GPIHBP1 [1]	effect on the interaction between LPL and the N-terminal domain of GPIHBP1 (LPL)
FGF-2: heparin binding protein, ICN Biomedicals	no binding	–
antithrombin III	no binding	–
heparin	–	completely blocked the interaction
protamine	no binding	–
